According to PMC6438620 (Bioorganic & medicinal chemistry letters, 2018):
pIC50, pKi: −log10 of the molar value.

Key:
D4 dopamine receptor = biological target: T1, D4 dopamine receptor (Homo sapiens, UniProt P21917); assay: PDSP primary binding and radioligand binding
T1 sequence (P21917 1-419): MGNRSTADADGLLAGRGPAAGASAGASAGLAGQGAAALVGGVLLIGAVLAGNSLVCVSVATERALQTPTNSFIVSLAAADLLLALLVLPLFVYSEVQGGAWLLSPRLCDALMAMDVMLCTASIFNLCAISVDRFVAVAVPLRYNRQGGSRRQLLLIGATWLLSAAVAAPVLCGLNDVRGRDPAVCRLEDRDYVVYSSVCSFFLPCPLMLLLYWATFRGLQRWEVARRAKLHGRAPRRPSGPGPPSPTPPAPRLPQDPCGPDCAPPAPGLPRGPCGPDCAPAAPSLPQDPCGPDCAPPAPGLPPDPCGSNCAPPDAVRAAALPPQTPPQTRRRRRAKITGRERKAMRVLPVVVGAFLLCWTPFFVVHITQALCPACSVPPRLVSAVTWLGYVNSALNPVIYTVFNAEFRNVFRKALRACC

Toxicity in mice = conditions: mouse, in vivo
Procedure, shortened: (§1)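 Female C57BL6 mice were dosed with test compound at 5 mg/kg i.p. once daily for seven consecutive days and sacrificed 24 h after the last injection. Blood clinical chemistry covered electrolytes, minerals, total protein, albumin, globulin, A/G ratio, BUN, ALT, AST, GLDH, ALP, bilirubin, amylase and creatine kinase.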

[1] = Tissue distribution by LC-MS/MS after 7-day i.p. treatment; conditions: 5 mg/kg i.p. daily for 7 days, 24 h after last injection
[2] = tested on: LLC luc and MDA MB-231 cell lines; assay: MTT colorimetric cytotoxicity assay, values given over both cell lines; conditions: for Cytotoxic activity compared with penfluridol: MTT, LLC luc and MDA MB-231
[3] = Clinical chemistry analysis of blood samples; type: in vivo, C57BL6 mice; conditions: 5 mg/kg, daily i.p. dosing for 7 days, n = 5
Procedure, shortened: as §1

[4] = biological target: H1 (histamine receptor 1) (Homo sapiens, UniProt P35367); assay: PDSP primary binding and radioligand binding
Sequence of H1 (histamine receptor 1) (P35367 whole entry): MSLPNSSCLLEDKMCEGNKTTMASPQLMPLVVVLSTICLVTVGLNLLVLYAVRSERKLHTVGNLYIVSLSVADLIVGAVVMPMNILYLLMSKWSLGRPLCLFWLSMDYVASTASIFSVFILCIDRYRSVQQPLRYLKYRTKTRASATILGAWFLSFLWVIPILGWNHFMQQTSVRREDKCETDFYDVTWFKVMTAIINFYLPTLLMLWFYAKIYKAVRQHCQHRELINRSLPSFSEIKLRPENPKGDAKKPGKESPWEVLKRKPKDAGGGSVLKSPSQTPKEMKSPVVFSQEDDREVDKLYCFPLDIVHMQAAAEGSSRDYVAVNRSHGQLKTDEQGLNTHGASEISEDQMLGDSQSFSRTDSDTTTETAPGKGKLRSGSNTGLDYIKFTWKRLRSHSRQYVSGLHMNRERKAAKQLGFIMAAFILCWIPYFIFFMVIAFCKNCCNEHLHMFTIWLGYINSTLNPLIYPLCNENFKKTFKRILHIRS

[5] = biological target: H2 (histamine receptor 2) (Homo sapiens, UniProt P25021); assay: PDSP primary binding and radioligand binding
Sequence of H2 (histamine receptor 2) (P25021 whole entry): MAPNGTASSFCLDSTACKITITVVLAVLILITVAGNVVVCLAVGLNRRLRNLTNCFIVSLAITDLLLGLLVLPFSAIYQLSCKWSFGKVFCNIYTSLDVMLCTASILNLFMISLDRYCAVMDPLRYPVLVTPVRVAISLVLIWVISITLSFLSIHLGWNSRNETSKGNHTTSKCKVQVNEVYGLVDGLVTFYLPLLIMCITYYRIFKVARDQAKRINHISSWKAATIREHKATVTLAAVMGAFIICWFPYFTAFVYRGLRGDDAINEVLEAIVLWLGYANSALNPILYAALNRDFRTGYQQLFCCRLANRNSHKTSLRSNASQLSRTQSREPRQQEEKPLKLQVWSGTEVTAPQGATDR

serotonin receptors = assay: PDSP binding at serotonin receptor subtypes

Structure (SMILES)	Toxicity in mice (Toxicity in mice)	Distribution pattern: accumulation of the drug [1]	Cytotoxic activity compared with penfluridol [2]	Alkaline phosphatase (ALP) levels [3]	Blood urea nitrogen (BUN) levels [3]	Glutamate dehydrogenase (GLDH) [3]	Inhibition at some serotonin receptors (serotonin receptors; primary binding)	other results
OC1(c2ccc(Cl)c(C(F)(F)F)c2)CCN(CCCCC(c2ccc(F)cc2)c2ccc(F)cc2)CC1 [8a]	no toxicity in mice	predominantly in the adipose tissue and lungs						pKi (D4 dopamine receptor): 7.60; Level of the drug in the brain relative to penfluridol [1]: higher level of the drug in the brain relative to penfluridol
OC1(c2ccc(Cl)c(C(F)(F)F)c2)CCN(CCCC(c2ccccc2)c2ccccc2)CC1 [8b]			reduced activity					
COc1ccc(N(CCCCN2CCC(O)(c3ccc(Cl)c(C(F)(F)F)c3)CC2)c2ccc(OC)cc2)cc1 [8c]	no toxicity in mice			None of these changes was observed	None of these changes was observed	None of these changes was observed		Concentration of the drug in all tested samples (plasma, brain, lungs, adipose tissue) [1]: lower concentration of the drug in all tested samples
OC1(c2ccc(Cl)c(C(F)(F)F)c2)CCN(CCCCN(c2ccc(F)cc2)c2ccc(F)cc2)CC1 [11b]							50–80%	Activity at H1 receptor [4]: abolished activity; Activity at H2 receptor [5]: abolished activity; Change of Ki values compared to penfluridol (serotonin receptors; other serotonin receptor subtypes): 3–16 fold; Inhibition levels at other serotonin receptor subtypes (serotonin receptors; primary binding, other serotonin receptor subtypes): > 90%
OC1(c2ccc(Cl)c(C(F)(F)F)c2)CCN(CCCCCc2ccc(F)cc2)CC1 [compound 13]			reduced activity					
OC1(c2ccc(Cl)c(C(F)(F)F)c2)CCN(CCCC(c2ccc(F)cc2)c2ccc(F)cc2)CC1 [penfluridol, reference compound]		predominantly in the adipose tissue and lungs		decreased ALP levels	decreased BUN levels	increased GLDH	95–100%	pIC50 ([2]; Homo sapiens, MDA-MB-231, read-out: IC50 (cytotoxicity, MTT)): 5.29 to 5.37
